Laboratory results: publication PMC5769151 (Journal of medicinal chemistry, 2015)

Columns and labels:
μ opioid receptor (MOR) = format: binding
NK1R [1] = target: T1, NK1R (Homo sapiens, UniProt P25103); assay: hNK1/CHO cell membrane radioligand binding assay; conditions: binding ratio human/rat NK1
Target sequence in this assay (P25103 whole entry): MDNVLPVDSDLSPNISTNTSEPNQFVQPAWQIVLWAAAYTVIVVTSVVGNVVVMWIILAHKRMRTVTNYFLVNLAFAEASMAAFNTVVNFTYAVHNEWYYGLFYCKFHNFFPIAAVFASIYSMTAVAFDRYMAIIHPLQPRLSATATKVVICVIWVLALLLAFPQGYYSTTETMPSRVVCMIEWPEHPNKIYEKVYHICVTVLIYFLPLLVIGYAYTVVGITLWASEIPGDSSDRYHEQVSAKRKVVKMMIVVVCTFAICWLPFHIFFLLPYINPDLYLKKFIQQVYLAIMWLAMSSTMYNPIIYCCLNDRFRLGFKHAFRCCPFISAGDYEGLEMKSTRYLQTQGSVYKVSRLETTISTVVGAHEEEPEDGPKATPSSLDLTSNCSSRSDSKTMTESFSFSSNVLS

GPI (MOR) = assay: Guinea pig isolated ileum; format: cell-based; conditions: IC50 μ / IC50 δ
Procedure, shortened: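 Male Hartley guinea pig ileum LMMP (0.1 Hz, 0.4 ms) and male ICR mouse vasa deferentia (0.5 g tension, Mg-free Krebs, 37 °C, O2/CO2 95:5; 0.1 Hz single pulses, 2.0 ms), electrically stimulated at supramaximal voltage.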

GPI/LMMP (NK1R) = GPI/LMMP (NK1R) (Cavia porcellus, UniProt P30547); assay: GPI/LMMP functional assay at NK1R; format: cell-based, guinea pig; conditions: at the concentration printed in the cell
MOR = MOR (Homo sapiens, UniProt P35372); format: cell-based
NK1R [2] = target: T1, NK1R; format: cell-based
Target sequence in this assay (P25103 whole entry, species assumed): as the sequence (P25103 whole entry) above

Sequence of MOR (P35372 whole entry): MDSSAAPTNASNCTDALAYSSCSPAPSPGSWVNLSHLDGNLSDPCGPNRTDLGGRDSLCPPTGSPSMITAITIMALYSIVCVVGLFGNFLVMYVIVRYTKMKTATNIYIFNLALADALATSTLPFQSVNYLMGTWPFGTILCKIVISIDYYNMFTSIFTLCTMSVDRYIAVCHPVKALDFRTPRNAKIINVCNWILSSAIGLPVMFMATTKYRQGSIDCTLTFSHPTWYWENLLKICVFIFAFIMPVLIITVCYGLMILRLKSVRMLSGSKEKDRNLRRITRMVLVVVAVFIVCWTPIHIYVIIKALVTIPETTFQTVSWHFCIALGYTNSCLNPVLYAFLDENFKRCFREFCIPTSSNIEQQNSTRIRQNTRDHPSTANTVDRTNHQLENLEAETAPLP
Sequence of GPI/LMMP (NK1R) (P30547 whole entry): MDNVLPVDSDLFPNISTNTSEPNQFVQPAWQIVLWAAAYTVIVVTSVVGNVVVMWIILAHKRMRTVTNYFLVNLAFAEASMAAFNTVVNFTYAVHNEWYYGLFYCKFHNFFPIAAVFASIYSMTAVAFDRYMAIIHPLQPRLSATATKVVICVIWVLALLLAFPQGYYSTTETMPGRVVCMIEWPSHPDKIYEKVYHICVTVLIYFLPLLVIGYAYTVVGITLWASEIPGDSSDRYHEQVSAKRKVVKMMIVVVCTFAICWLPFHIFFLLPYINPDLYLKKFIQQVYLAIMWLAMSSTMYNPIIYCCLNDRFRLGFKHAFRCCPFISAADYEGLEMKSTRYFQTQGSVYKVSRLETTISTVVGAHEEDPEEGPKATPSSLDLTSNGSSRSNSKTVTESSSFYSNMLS

## Cc1cc(O)cc(C)c1C[C@H](N)C(=O)N[C@H](C)C(=O)NCC(=O)N[C@@H](Cc1ccccc1)C(=O)N1CCC[C@H]1C(=O)N[C@@H](CC(C)C)C(=O)N[C@@H](Cc1c[nH]c2ccccc12)C(=O)NCc1cc(C(F)(F)F)cc(C(F)(F)F)c1 [ligand 4]
μ opioid receptor (MOR); binding ratio MOR/DOR
  Ki^μ/Ki^δ: 3/1
μ opioid receptor (MOR); log IC50 from nonlinear regression, MOR binding
  log[IC50±] (MOR): −8.63 ± 0.04
NK1R [1]
  Ki^hNK1/Ki^rNK1: 1/19
GPI (MOR)
  GPI/MVD IC50 ratio: 26/1
GPI/LMMP (NK1R)
  GPI/LMMP (NK1R) agonism: none at 100 nM
MOR
  MOR/DOR IC50 ratio (cAMP assay): 6/1
NK1R [2]
  Kb: 11 ± 10 nM
